Screening results from PubChem BioAssay.
Shown are actives, neighbours in structure and some others; about 1.9% of the full set was active somewhere.
CaV13 ICDI inh = Primary screen for inhibitors of IQ motif and Ca2+-dependent inactivation inhibitor domain binding in CACNA1D, Förster resonance energy transfer in living cells, …. HEK cells, CFP/YFP FRET ICDI-IQ, plate reader, 10 min; percent FRET-ratio fall versus neutral wells. inhibition, % at 12.3 µM. 0.098% of 340,000 active. AID 743397;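 active = mean replicate inhibition of at least 30% and at least 1% of replicates passing that level; inconclusive = only one of the two criteria is met; inactive = neither criterion is met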;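 also: 0% = median of the neutral control wells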
RanGTP-Impb inh = inhibitors of RanGTP-importin-beta interaction, primary screen, biochemical, FRET, CFP-Ran, YFP-importin-beta, homogeneous. inhibition, % (no concentration beside the values). cell-free CFP-Ran/YFP-importin-beta FRET ratio. 1.1% of 300,000 active;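 active = more than half of the replicate wells show a fall in the fluorescence ratio signal beyond about 16%, limit read from the data, passing the limit was not always enough; inconclusive = exactly half of the replicate wells pass the set limit; inactive = fewer than half of replicates pass the limit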;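 also: 0% = DMSO wells and 100% = Ran loaded with GDP instead of GTP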
LANA-H2B inh = blocks KSHV LANA binding to histone H2A/H2B | Q9QR71 | cell-free LANA-H2A/H2B peptide, fluorescence polarization | inhibition, % (concentration not given with the values) | 0.6% of 320,000 active | AID 2629; in the data active = inhibition mostly above about 10%, no sharp cut-off; inactive = mostly below about 6.7%
Runt-SMMHC FRET = Runt domain-CBFb-SMMHC interaction inhibition; AID 1434; Q01196+Q13951; inhibition, % at 20 µM; Cerulean-Runt/Venus-CBFb-SMMHC FRET ratio 530/480, 1 h; 0.74% of 220,000 active;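 active = mean inhibition across duplicate retests at 20 µM reaching about 50%, limit read from the data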;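 also: 0% = DMSO wells and 100% = wells with excess untagged CBFb-SMMHC; inhibitors lower the FRET ratio by blocking Runt binding to CBFb-SMMHC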
Runt-CBFb FRET = inhibitors of human RUNX1 Runt domain binding to CBFb; Q01196+Q13951; Cerulean-Runt/Venus-CBFb FRET ratio 530/480, 1 h; inhibition, % at 20 µM; 0.46% of 220,000 active;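 active = inhibition over about 50% at 20 µM in the single-dose screen, limit read from the data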;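 also: 0% = DMSO wells and 100% = excess unlabeled CBFb competitor control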
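Assay system: Cerulean-Runt domain fusion protein, energy donor; Signal: fluorescence energy transfer, 422 nm excitation, 530/480 nm emission; Timing: 1 h compound exposure, room temperature; Control set: unlabeled CBFb; Medium: Tris buffer pH 7.5 with salts and BSA; Compound: single test concentration of 20 µM, 1% DMSO final; Probe or stimulus: Venus-CBFb 100 nM.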
HDAC3 inhib = inhibitors of human histone deacetylase 3. inhibition, % at 8.3 µM. recombinant HDAC3, fluorogenic peptide/trypsin coupled, fluorescence. 0.15% of 320,000 active. AID 2718; in the data active = inhibition above about 26%, passing the limit was not always enough; inconclusive = no clear call, values can overlap the other calls
Target sequence (O15379 whole entry, looked up): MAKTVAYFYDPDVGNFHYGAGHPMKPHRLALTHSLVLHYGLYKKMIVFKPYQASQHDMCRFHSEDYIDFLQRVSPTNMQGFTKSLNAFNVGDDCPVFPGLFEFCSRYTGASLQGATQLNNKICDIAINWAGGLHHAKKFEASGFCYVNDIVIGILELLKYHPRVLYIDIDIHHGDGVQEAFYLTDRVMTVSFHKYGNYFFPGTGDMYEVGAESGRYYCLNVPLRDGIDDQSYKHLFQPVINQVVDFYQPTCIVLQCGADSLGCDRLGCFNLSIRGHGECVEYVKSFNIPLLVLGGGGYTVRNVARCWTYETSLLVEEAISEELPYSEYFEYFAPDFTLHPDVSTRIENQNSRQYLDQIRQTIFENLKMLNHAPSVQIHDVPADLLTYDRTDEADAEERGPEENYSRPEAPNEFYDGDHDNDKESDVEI
* hit, by the source's call; ? = inconclusive; · = not tested or not shown; + = active, no number.

SMILES | CaV13 ICDI inh | RanGTP-Impb inh | LANA-H2B inh | Runt-SMMHC FRET | Runt-CBFb FRET | HDAC3 inhib
Cc1ccc2c(n1)sc1c(-c3ccc(Br)cc3)c(C#N)c(N)nc12 | · | 78.7* | -1.3 | 91.8 | 32.4 | 0.7
O=C(Cn1c(=O)c2c3c(sc2n(Cc2ccccc2)c1=O)CCCC3)NCCO | -18.4 | -0.2 | -0.8 | · | · | 4.6
O=C(NC1CCCCCCC1)C1CCN(c2nc3ccccc3o2)CC1 | -8.6 | -1.9 | 0.9 | -3.8 | 1.3 | -7.2
Cc1ccccc1NC(=O)c1c([N+](=O)[O-])cnn1C | -3.4 | 5.4 | 5.4 | · | · | 1.7
COC(=O)/C(C#N)=C/c1c(Oc2cccc(C)c2)nc2ccccn2c1=O | -9.2 | 6.4 | -6.5 | 15.5 | 3.2 | 4.3
Cc1ccc(-n2nnc3c(=O)n(CC(=O)N4CCCC4)cnc32)cc1 | -6.7 | 2.8 | 10.1* | 2.3 | -3.1 | 1.4
CC(=O)N/C(N)=N/c1nc2cc([N+](=O)[O-])ccc2o1 | -3.8 | 1.4 | 0.4 | 1.5 | -0.7 | 0.0
c1ccc(SCCc2ccncc2)cc1 | · | 0.6 | 3.3 | -3.1 | · | -5.6
COC(=O)c1scc2c(=O)cc(C(F)(F)F)[nH]c12 | 0.7 | 116.9* | 0.0 | 83.7* | 9.5 | -12.1
CC(C)(C)CC(C)(C)NCC(O)COc1ccc2c(c1)CCC2 (stereo not given) | · | -0.2 | 5.8 | · | · | -20.2
O=C(Nc1ccc(C(=O)NC2CCCCC2)cc1)c1cccnc1 | 0.9 | 4.1 | 14.5* | -7.4 | -1.2 | -3.1
CCN1CCc2c(C#N)c(N3CCOCC3)nc(NCc3ccccc3)c2C1 | · | 27.8* | · | 58.1* | 40.4 | ·
Cc1n[nH]c(=O)c2c(NC(=O)CSc3nnc(-c4ccco4)n3C)oc(C)c12 | -4.9 | · | 92.4* | · | · | -1.7
CCOC(=O)N1CCC2(CC1)C(C#N)=C(N)Oc1c2sc2nc(C)cc(C)c12 | -6.2 | -2.5 | -0.3 | -1.5 | -2.9 | -1.2
COc1cc2c3c(c1)C1(C(=O)N3C(C)(C)C=C2C)C(C#N)=C(N)Oc2cc(C)oc(=O)c21 (stereo not given) | -5.1 | 0.8 | 60.3* | -1.9 | -1.5 | ·
O=C(NCCN1CCOCC1)C1CCC(CNS(=O)(=O)c2ccccc2)CC1 (stereo not given) | -5.3 | 5.3 | · | 3.8 | -3.7 | ·
CCOc1c(S(=O)(=O)N2CCCC2)ccc(Cl)c1Cl | -6.0 | 5.9 | 2.1 | -6.1 | 1.8 | -7.7
CN(C)c1ccc(-c2ccnc3c2CC(C)(C(=O)Nc2ccc4c(c2)OCO4)O3)cc1 (stereo not given) | -5.3 | · | · | · | · | ·
Cc1c(CBr)[n+](=O)c2c(n1[O-])C(Br)CCC2Br (stereo not given) | -3.7 | 0.8 | 3.4 | 10.0 | 19.0 | 11.6
CCOc1ccc(/C=N/OCC(=O)Nc2cc(S(=O)(=O)N3CCOCC3)ccc2OC)cc1 | -4.2 | -0.8 | -4.5 | · | · | -8.0
CC(C)NC(=O)c1ccc(NC(=O)CC2SC(N3CCCCC3)=NC2=O)cc1 (stereo not given) | -5.4 | · | -4.3 | · | · | -2.2
COc1ccc2nc3cc(Cl)ccc3c(C#N)c2c1 | -4.7 | 51.3* | -0.9 | 28.6 | 15.9 | 2.9
N#CC(c1nc2ccccc2nc1OCCO)S(=O)(=O)c1ccccc1 (stereo not given) | -0.8 | 23.5* | -1.7 | -3.8 | -1.5 | -1.9
CC(=O)c1sc2ccccc2c1OC(=O)c1ccco1 | · | 37.5* | -4.5 | 36.7 | 13.1 | 6.2
O=C(CNS(=O)(=O)c1ccc(F)cc1)Nc1ccccc1 | · | -1.6 | 2.5 | · | · | ·
SMILES | CaV13 ICDI inh | RanGTP-Impb inh | LANA-H2B inh | Runt-SMMHC FRET | Runt-CBFb FRET | HDAC3 inhib
COc1ccc(CNC(=O)CCS(=O)(=O)c2ccc3c(c2)CC(C)N3C(=O)C2CC2)cc1 (stereo not given) | -7.0 | -2.0 | 0.2 | · | · | 2.8
CCCN(CCC)CC(O)Cn1c2ccccc2c2ccccc21 (stereo not given) | -19.7 | ? | 1.3 | -0.3 | 1.1 | -2.9
COc1ccc(C(=O)Oc2cc(N)n(S(=O)(=O)c3ccccc3)n2)cc1 | 96.7* | -7.5 | 1.2 | 3.2 | 0.7 | ?
O=[N+]([O-])c1ccc(S(=O)(=O)NCC2COc3ccccc3O2)cc1 (stereo not given) | -6.9 | 186.9* | -0.1 | · | · | -5.2
CCc1cccc(Nc2c3c(nc4ncnn24)CCC3)c1 | -1.9 | -1.6 | 4.1 | -0.9 | 1.8 | -0.8
CCOC(=O)c1sc2ncc([N+](=O)[O-])cc2c1N | -5.3 | 6.9 | -0.8 | -0.6 | 0.7 | -1.3
COCCc1nc2ccc(C(=O)N3CCCC(CCCO)C3)cc2o1 (stereo not given) | -6.8 | -2.6 | 11.7* | · | · | -1.2
O=C(CN1C(=O)NC2(CCCCC2)C1=O)NCCc1ccccc1 | -1.2 | · | 2.7 | · | · | -1.4
CC1=C(C(=O)N(C(C)C)C(C)C)CC(CC(=O)NCCN2CCOCC2)C(=O)N1Cc1ccc(F)cc1 (stereo not given) | -6.7 | · | · | · | · | ·
O=C(CSc1cccc2cccnc12)Nc1ccc(S(=O)(=O)N2CCOCC2)cc1 | -2.3 | 5.6 | 8.0 | 2.3 | 3.5 | -1.5
CCCCCCc1cc2cc(C(=O)Nc3ccccc3OC)c(=O)oc2cc1O | -7.9 | 92.6* | 2.2 | 63.1* | 133.0* | ?
CN1CCc2c(sc3c2C(=O)NC(c2ccccn2)N3)C1 (stereo not given) | 8.8 | 133.3* | -1.2 | 65.3* | 99.0* | -9.0
COCCN1C=C(C(=O)OC)C(c2ccccc2C(F)(F)F)C(C(=O)OC)=C1 | · | 55.6* | 0.1 | 81.6* | 121.7* | -94.3
CCCC(=O)N1CCCC1(C)C(=O)N(C)Cc1cccc2ccccc12 (stereo not given) | -7.4 | · | · | · | · | ·
CCn1c(=N)c(S(=O)(=O)c2ccccc2)cc2c(=O)n3ccccc3nc21 | 32.5* | 169.8* | 3.2 | 90.5* | 20.6 | -15.2
O=C(Nc1ccccc1O)c1ccc(C(=O)c2ccccc2)o1 | -3.4 | -4.1 | 3.0 | · | · | 48.1*
CC(C)(C)c1[nH]nc2c1C(c1ccc(OC(=O)c3ccco3)cc1)C(C#N)=C(N)O2 (stereo not given) | -8.4 | 3.8 | 6.4 | -2.3 | -0.6 | 54.2*
N#CC1=C(N)Oc2cc3ccccc3cc2C1c1cccnc1 (stereo not given) | · | -2.4 | 1.4 | -1.6 | -1.1 | -1.0
CCCc1cc(NCCCN2CCOCC2)n2c(nc3ccccc32)c1C#N | · | 13.5 | 3.9 | 61.5 | 12.5 | -6.6
C/C=C/C=C/C(=O)N1CC2(CC(c3cccc(NC(=O)CCCCC)c3)=NO2)C[C@H]1C(N)=O (stereo not given in full) | -11.5 | -1.6 | -2.1 | 3.3 | 3.8 | 60.8*
COc1ccc(C2C=C(c3ccccc3)Nc3ncnn32)cc1 (stereo not given) | · | 5.9 | 2.4 | 62.6* | 18.4 | -95.4
O=C(NCC(c1ccc(F)cc1)N1CCOCC1)c1nn(-c2ccccc2)c(=O)c2ccccc12 (stereo not given) | -2.5 | · | -5.4 | · | · | 2.2
COCCN(Cc1ccc(C)cc1)C(=O)[C@H]1O[C@@H](n2ccc(N)nc2=O)[C@H](O)[C@@H]1O | -2.6 | · | · | · | · | ·
Cc1ccc(-c2nc3ccccc3nc2-c2ccccc2)cc1 | -3.4 | 1.9 | 0.0 | · | · | 3.3
